Measured values as given in ChEMBL document CHEMBL4382192, “Discovery of a potent dual ALK and EGFR T790M inhibitor” (Eur J Med Chem, 2017).

Assays:
[1] = Half life in mouse at 2 mg/kg, iv; type: ADME, organism-based; details: in vivo
[2] = Drug uptake in mouse lung at 10 mg/kg, po after 8 hrs; type: ADME, organism-based; details: read-out: Drug uptake
[3] = target: Tyrosine-protein kinase ABL2 (Homo sapiens) (UniProt P42684); experiment: Binding affinity to wild-type human ABL2 (A248 to G542 residues) expressed in bacterial expression system assessed as residual binding level at 1 uM by Kinomescan method relative to control
In short: (§1)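 Kinome-wide selectivity panel run by the KINOMEscan method, with the test compound at a single concentration of 1 μM. Wild-type and mutant kinases were profiled in the same screen.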

[4] = target: Activin receptor type-2B (Homo sapiens) (UniProt Q13705); experiment: Binding affinity to wild-type human ACVR2B (H169 to D504 residues) expressed in bacterial expression system assessed as residual binding level at 1 uM by Kinomescan method relative to control
[5] = target: ALK tyrosine kinase receptor (Homo sapiens, UniProt Q9UM73); experiment: Binding affinity to wild-type human partial length ALK (I1088 to E1409 residues) expressed in mammalian expression system assessed as residual binding level at 1 uM by Kinomescan method relative to control
[6] = target: Tyrosine-protein kinase receptor UFO (Homo sapiens) (UniProt P30530); experiment: Binding affinity to wild-type human partial length AXL (R497 to Y821 residues) expressed in bacterial expression system assessed as residual binding level at 1 uM by Kinomescan method relative to control
[7] = target: Bone morphogenetic protein receptor type-1B (Homo sapiens) (UniProt O00238); experiment: Binding affinity to wild-type human partial length BMPR1B (D178 to L502 residues) expressed in mammalian expression system assessed as residual binding level at 1 uM by Kinomescan method relative to control
[8] = target: Serine/threonine-protein kinase B-raf (Homo sapiens) (UniProt P15056); experiment: Binding affinity to wild-type human partial length BRAF (S429 to E741 residues) expressed in mammalian expression system assessed as residual binding level at 1 uM by Kinomescan method relative to control
[9] = target: CDK4/Cyclin D3 (Homo sapiens) (UniProt P11802+P30281); experiment: Binding affinity to wild-type human full length CDK4/cyclinD3 (M1 to E303 residues) expressed in mammalian expression system assessed as residual binding level at 1 uM by Kinomescan method relative to control
[10] = target: Casein kinase I isoform gamma-2 (Homo sapiens) (UniProt P78368); experiment: Binding affinity to wild-type human full length CSNK1G2 (M1 to K415 residues) expressed in bacterial expression system assessed as residual binding level at 1 uM by Kinomescan method relative to control
[11] = target: G protein-coupled receptor kinase 4 (Homo sapiens) (UniProt P32298); experiment: Binding affinity to wild-type human full length GRK4 (M1 to C578 residues) expressed in bacterial expression system assessed as residual binding level at 1 uM by Kinomescan method relative to control
[12] = target: Leucine-rich repeat serine/threonine-protein kinase 2 (Homo sapiens) (UniProt Q5S007); experiment: Binding affinity to wild-type human partial length LRRK2 (H970 to E2527 residues) expressed in mammalian expression system assessed as residual binding level at 1 uM by Kinomescan method relative to control
[13] = target: Mitogen-activated protein kinase kinase kinase 2 (Homo sapiens) (UniProt Q9Y2U5); experiment: Binding affinity to wild-type human partial length MAP3K2 (S315 to H619 residues) expressed in mammalian expression system assessed as residual binding level at 1 uM by Kinomescan method relative to control
[14] = target: Serine/threonine-protein kinase MARK1 (Homo sapiens) (UniProt Q9P0L2); experiment: Binding affinity to wild-type human partial length MARK1 (Q30 to T341 residues) expressed in bacterial expression system assessed as residual binding level at 1 uM by Kinomescan method relative to control
[15] = tested on: Hepatocyte growth factor receptor (Homo sapiens), P08581 [M1250T]; experiment: Binding affinity to human partial length MET M1250T mutant (D1010 to S1367 residues) expressed in bacterial expression system assessed as residual binding level at 1 uM by Kinomescan method relative to control; in short: as §1
[16] = target: Serine/threonine-protein kinase 38-like (Homo sapiens) (UniProt Q9Y2H1); experiment: Binding affinity to wild-type human partial length NDR2 (N34 to E447 residues) expressed in bacterial expression system assessed as residual binding level at 1 uM by Kinomescan method relative to control
[17] = target: Phosphatidylinositol 4-phosphate 3-kinase C2 domain-containing subunit beta (Homo sapiens) (UniProt O00750); experiment: Binding affinity to wild-type human partial length PIK3C2B (M1 to L1634 residues) expressed in mammalian expression system assessed as residual binding level at 1 uM by Kinomescan method relative to control
[18] = tested on: Phosphatidylinositol 4,5-bisphosphate 3-kinase catalytic subunit alpha isoform (Homo sapiens), P42336 [Q546K]; experiment: Binding affinity to human partial length PIK3CA Q546K mutant (R108 to N1068 residues) expressed in mammalian expression system assessed as residual binding level at 1 uM by Kinomescan method relative to control
[19] = target: Serine/threonine-protein kinase D1 (Homo sapiens) (UniProt Q15139); experiment: Binding affinity to wild-type human partial length PRKD1 (G551 to E870 residues) expressed in bacterial expression system assessed as residual binding level at 1 uM by Kinomescan method relative to control
[20] = target: Ribosomal protein S6 kinase alpha-6 (Homo sapiens) (UniProt Q9UK32); experiment: Binding affinity to wild-type human partial length C-terminal RSK4 kinase domain 2 (I401 to Y711 residues) expressed in bacterial expression system assessed as residual binding level at 1 uM by Kinomescan method relative to control
[21] = target: Ribosomal protein S6 kinase beta-1 (Homo sapiens) (UniProt P23443); experiment: Binding affinity to wild-type human partial length S6K1 (M1 to S421 residues) expressed in mammalian expression system assessed as residual binding level at 1 uM by Kinomescan method relative to control
[22] = target: Serine/threonine-protein kinase 33 (Homo sapiens) (UniProt Q9BYT3); experiment: Binding affinity to wild-type human full length STK33 (M1 to L514 residues) expressed in bacterial expression system assessed as residual binding level at 1 uM by Kinomescan method relative to control
[23] = target: Tyrosine-protein kinase SYK (Homo sapiens) (UniProt P43405); experiment: Binding affinity to wild-type human partial length SYK (D354 to N635 residues) expressed in bacterial expression system assessed as residual binding level at 1 uM by Kinomescan method relative to control
[24] = target: Receptor tyrosine-protein kinase erbB-2 (Homo sapiens, UniProt P04626); experiment: Inhibition of recombinant His-tagged human ErbB2 cytoplasmic domain expressed in baculovirus expression system by Z-LYTE assay
[25] = target: CYP2C19 (Homo sapiens, UniProt P33261); experiment: Residual activity of CYP2C19 in human liver microsomes at 10 uM using S-mephenytoin 4-hydroxylase as substrate preincubated for 5 mins followed by NADPH addition measured after 15 mins by LC/MS/MS analysis relative to control; details: probe S-mephenytoin (4-hydroxylation)

Ribosomal protein S6 kinase beta-1 (Homo sapiens), sequence (P23443 whole entry, looked up, the tested form may be a part): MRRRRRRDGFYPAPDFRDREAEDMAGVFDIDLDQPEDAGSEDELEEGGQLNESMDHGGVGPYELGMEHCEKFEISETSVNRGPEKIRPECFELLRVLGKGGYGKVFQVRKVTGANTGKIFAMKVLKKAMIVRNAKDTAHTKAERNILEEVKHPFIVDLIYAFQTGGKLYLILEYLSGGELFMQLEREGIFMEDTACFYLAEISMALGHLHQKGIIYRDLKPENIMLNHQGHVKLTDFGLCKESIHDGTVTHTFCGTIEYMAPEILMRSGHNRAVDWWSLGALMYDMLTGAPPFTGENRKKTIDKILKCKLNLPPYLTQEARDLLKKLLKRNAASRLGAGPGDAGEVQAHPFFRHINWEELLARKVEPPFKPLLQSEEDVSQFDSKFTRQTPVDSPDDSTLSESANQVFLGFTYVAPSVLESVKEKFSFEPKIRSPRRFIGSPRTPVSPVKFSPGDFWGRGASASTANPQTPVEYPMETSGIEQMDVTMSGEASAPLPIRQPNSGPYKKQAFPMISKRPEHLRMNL
Leucine-rich repeat serine/threonine-protein kinase 2 (Homo sapiens), sequence (Q5S007 whole entry, the tested form may be a part): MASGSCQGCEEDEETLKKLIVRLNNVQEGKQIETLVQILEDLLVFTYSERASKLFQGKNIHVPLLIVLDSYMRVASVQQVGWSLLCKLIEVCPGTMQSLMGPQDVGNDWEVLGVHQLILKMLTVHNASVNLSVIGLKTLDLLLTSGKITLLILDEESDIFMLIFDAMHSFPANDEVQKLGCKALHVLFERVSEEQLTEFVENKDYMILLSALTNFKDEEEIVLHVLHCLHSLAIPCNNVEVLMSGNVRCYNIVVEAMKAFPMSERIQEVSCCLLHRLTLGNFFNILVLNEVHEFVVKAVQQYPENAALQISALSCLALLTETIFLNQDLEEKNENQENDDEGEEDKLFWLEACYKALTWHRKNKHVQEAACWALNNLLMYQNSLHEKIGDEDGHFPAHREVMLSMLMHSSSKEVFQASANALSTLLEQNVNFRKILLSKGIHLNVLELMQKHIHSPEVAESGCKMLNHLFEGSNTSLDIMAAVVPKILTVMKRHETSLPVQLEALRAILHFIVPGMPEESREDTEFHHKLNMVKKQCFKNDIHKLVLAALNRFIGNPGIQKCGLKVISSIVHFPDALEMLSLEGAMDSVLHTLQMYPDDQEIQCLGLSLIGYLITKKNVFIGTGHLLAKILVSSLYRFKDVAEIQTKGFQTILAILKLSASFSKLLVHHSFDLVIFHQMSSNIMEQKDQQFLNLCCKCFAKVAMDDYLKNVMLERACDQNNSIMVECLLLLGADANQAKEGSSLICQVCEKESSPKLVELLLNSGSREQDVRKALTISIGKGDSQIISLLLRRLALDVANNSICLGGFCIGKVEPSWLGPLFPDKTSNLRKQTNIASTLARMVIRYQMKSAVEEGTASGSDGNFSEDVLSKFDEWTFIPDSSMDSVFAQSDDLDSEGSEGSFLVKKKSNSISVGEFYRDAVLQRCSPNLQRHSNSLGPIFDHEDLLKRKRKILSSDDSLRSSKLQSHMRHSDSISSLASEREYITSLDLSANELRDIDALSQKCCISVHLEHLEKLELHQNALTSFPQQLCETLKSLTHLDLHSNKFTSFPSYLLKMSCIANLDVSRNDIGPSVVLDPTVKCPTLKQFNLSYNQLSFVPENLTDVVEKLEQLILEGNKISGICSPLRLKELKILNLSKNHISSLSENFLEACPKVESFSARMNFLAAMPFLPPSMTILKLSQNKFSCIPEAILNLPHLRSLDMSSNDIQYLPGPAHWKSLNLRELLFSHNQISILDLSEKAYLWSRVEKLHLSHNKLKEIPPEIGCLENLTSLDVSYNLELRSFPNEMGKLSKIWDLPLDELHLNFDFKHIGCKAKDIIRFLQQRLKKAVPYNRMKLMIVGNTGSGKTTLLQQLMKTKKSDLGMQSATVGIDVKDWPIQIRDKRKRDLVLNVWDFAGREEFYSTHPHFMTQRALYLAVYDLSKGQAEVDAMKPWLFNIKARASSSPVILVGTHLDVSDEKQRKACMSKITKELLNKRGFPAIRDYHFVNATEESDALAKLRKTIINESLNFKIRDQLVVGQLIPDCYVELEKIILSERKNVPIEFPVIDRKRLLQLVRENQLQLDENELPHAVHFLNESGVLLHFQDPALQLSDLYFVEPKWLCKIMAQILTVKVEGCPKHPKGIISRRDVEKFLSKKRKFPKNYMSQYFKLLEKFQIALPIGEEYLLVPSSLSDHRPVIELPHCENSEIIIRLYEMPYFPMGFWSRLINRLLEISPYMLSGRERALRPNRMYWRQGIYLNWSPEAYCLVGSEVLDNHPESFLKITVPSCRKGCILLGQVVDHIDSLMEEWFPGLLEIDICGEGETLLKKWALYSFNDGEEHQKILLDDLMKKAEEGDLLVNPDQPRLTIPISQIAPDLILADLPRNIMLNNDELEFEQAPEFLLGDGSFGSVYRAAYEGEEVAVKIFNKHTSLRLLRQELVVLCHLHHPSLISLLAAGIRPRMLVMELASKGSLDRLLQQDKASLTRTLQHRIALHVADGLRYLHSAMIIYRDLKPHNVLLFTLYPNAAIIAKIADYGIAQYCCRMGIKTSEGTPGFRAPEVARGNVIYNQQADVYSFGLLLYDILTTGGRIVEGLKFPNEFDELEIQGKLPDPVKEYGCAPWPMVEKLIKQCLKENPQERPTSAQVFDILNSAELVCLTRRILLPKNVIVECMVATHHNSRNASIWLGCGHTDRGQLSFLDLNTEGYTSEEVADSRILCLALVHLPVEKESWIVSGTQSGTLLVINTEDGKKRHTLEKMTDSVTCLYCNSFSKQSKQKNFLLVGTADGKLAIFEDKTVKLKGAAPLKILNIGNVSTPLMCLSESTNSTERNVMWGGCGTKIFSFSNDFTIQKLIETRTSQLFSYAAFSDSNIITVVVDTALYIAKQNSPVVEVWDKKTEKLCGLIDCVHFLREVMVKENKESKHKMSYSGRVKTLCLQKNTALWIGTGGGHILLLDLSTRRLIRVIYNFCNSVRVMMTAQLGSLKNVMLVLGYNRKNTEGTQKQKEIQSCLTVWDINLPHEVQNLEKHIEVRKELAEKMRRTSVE
Receptor tyrosine-protein kinase erbB-2, sequence (P04626 whole entry, the tested form may be a part): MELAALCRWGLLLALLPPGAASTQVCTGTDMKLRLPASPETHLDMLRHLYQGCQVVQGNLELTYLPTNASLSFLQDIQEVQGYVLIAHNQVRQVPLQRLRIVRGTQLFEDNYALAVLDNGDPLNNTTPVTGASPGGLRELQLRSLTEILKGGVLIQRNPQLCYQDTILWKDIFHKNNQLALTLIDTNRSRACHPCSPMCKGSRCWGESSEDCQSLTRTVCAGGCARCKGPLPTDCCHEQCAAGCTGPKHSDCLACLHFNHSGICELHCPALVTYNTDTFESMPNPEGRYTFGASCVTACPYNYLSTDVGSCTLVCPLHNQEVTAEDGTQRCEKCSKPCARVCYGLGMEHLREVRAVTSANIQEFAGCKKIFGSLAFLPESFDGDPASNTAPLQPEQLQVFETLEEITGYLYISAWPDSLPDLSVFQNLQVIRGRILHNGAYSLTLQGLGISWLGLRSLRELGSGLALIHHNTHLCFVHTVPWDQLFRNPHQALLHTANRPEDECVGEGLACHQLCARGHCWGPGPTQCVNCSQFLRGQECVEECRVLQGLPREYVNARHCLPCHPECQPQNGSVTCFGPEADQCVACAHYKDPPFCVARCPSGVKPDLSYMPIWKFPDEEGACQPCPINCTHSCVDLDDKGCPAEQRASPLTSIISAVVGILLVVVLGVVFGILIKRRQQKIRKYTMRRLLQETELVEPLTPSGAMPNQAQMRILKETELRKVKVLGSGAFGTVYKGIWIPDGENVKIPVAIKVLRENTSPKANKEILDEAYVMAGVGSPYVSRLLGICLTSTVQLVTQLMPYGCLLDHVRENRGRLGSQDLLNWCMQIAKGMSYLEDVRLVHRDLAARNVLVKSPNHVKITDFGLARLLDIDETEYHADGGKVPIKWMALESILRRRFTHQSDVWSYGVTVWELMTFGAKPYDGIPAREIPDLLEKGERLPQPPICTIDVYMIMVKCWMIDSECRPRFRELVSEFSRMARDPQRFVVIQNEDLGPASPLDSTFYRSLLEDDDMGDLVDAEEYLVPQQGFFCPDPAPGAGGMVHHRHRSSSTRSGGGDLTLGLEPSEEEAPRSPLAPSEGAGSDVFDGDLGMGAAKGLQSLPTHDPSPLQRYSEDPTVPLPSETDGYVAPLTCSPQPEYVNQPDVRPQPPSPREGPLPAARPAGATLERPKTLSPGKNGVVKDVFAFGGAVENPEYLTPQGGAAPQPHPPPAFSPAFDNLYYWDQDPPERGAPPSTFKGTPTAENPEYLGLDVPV
Bone morphogenetic protein receptor type-1B (Homo sapiens), sequence (O00238 whole entry, the tested form may be a part): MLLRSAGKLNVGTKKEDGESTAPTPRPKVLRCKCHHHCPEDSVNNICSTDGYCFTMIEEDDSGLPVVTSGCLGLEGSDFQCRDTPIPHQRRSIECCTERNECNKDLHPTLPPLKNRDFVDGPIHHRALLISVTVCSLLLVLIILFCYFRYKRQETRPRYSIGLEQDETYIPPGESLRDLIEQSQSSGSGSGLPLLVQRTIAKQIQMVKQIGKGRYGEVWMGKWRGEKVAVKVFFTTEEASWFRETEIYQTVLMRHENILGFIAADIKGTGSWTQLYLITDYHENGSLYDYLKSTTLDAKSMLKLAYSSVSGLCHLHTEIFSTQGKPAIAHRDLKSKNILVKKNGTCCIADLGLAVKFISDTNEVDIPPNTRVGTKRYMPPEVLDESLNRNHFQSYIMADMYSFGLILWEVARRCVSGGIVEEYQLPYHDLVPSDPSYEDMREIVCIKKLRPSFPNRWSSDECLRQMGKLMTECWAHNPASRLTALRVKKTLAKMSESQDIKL

SMILES: C=CC(=O)Nc1cc(Nc2ncc(Cl)c(Nc3ccccc3S(=O)(=O)C(C)C)n2)c(OC)cc1N(C)CCN(C)C
- half-life [1]: 1.25 h
- concentration at 8 h [2]: 740 nM
- Activity [3]: 50%
- Activity [4]: 96%
- Activity [5]: 0%
- Activity [6]: 10%
- Activity [7]: 0%
- Activity [8]: 95%
- Activity [9]: 55%
- Activity [10]: 74%
- Activity [11]: 91%
- Activity [12]: 1.7%
- Activity [13]: 32%
- Activity [14]: 40%
- Activity [15]: 14%
- Activity [16]: 54%
- Activity [17]: 69%
- Activity [18]: 83%
- Activity [19]: 1.2%
- Activity [20]: 15%
- Activity [21]: 94%
- Activity [22]: 2%
- Activity [23]: 42%
- IC50 [24]: 37 nM
- Activity at […], 10 µM [25]: 86%
